Data on 4 molecules can be found in ChEMBL document CHEMBL5696442, “Discovery of type II inhibitors of TGFβ-activated kinase 1 (TAK1) and mitogen-activated protein kinase kinase kinase kinase 2 (MAP4K2)” (J Med Chem, 2015).

For assay [1], the target named is Misshapen-like kinase 1 (Homo sapiens) (UniProt Q8N4C8). In words: Inhibition of ZC3 Lys2 labeling site in human A-375 cells at 0.5 uM by KiNativ Profiling analysis relative to control. The format is cell-based.
The target in a further assay is Ephrin type-B receptor 4 (Homo sapiens, UniProt P54760). The assay is described as follows: Inhibition of EphB4 (unknown origin) ACT labeling site by KiNativ Profiling analysis.
The next assay has as its system BaF3. The assay is described as follows: Antiproliferative activity against parental mouse BaF3 cells harbouring Bcr/Abl assessed reduction in cell viability measured after 48 hrs by Celltiter-glo assay. Type of assay: functional, cell-based. The note with it: BaF3, 48 h. The essentials: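 Cells were grown with serial dilutions of compound for 48 h, and viability was read by CellTiter-Glo. IC50 was derived from the dose–response curve. Parental Ba/F3 cells were grown in the presence of interleukin 3. The BCR-ABL line is BCR-ABL-dependent Ba/F3.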
For orientation: Cellular ATP, detected with luciferase, serves as a proxy for viable cell number.

The target in assay [2] is Cyclin-dependent kinase 2 (Homo sapiens) (UniProt P24941). In words: Inhibition of CDK2 Lys1 labeling site in human A-375 cells at 5 uM by KiNativ Profiling analysis relative to control. The format is cell-based. The gist of the method:
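Intact A375 melanoma cells were treated with compound at 5 or 0.5 μM, then lysed. Lysate kinases were labeled with a lysine-reactive ATP or ADP-biotin probe (KiNativ). Inhibition is read as protection of each kinase labeling site from probe labeling.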

For assay [3], the target named is T1, Serine/threonine-protein kinase 3 (Homo sapiens) (UniProt Q13188).
T1 sequence (whole entry): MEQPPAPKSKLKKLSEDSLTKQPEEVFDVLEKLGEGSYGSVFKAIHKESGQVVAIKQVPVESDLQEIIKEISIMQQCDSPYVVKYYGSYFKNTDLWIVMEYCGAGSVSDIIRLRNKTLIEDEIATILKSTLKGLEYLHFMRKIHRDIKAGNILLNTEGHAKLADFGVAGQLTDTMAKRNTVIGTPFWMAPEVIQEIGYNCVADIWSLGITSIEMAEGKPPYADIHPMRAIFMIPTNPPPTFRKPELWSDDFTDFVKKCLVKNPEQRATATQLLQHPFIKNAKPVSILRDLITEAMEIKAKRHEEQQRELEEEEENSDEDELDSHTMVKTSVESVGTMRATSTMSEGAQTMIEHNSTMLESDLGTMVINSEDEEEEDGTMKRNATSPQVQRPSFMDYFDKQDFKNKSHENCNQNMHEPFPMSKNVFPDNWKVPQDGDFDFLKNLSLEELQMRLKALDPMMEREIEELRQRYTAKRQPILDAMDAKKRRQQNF
In words: Inhibition of MST2 Lys1 labeling site in human A-375 cells at 5 uM by KiNativ Profiling analysis relative to control. The format is cell-based.

For assay [4], the target named is Serine/threonine-protein kinase Nek7 (Homo sapiens) (UniProt Q8TDX7). The assay is described as follows: Inhibition of NEK7 ACT labeling site in human A-375 cells at 5 uM by KiNativ Profiling analysis relative to control. Type of assay: cell-based.
The target in assay [5] is T2, Inhibitor of nuclear factor kappa-B kinase subunit epsilon (Homo sapiens) (UniProt Q14164).
T2 sequence (whole entry): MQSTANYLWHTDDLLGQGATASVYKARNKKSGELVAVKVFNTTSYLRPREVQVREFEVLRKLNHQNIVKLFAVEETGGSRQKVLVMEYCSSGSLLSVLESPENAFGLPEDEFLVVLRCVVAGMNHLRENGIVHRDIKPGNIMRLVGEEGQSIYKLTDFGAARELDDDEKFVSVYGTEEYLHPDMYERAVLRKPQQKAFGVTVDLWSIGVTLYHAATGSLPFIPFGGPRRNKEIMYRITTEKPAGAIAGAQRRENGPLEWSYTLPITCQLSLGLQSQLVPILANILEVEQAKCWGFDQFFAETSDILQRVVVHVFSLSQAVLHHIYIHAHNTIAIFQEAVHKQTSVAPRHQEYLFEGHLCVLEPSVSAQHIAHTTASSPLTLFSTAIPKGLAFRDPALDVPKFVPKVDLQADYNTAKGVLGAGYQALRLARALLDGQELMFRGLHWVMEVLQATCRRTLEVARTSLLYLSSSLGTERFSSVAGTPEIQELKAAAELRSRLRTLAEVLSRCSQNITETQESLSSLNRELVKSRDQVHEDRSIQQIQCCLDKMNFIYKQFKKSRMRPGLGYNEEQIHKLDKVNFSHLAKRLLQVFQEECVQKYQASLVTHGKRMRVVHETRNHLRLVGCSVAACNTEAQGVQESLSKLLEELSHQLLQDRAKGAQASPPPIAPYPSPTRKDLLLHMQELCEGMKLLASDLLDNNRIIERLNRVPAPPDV
In words: Inhibition of IKKe Lys2 labeling site in human A-375 cells at 0.5 uM by KiNativ Profiling analysis relative to control. Type of assay: cell-based.

Assay [6] addresses T3, Serine/threonine-protein kinase Nek9 (Homo sapiens) (UniProt Q8TD19).
T3 sequence (whole entry): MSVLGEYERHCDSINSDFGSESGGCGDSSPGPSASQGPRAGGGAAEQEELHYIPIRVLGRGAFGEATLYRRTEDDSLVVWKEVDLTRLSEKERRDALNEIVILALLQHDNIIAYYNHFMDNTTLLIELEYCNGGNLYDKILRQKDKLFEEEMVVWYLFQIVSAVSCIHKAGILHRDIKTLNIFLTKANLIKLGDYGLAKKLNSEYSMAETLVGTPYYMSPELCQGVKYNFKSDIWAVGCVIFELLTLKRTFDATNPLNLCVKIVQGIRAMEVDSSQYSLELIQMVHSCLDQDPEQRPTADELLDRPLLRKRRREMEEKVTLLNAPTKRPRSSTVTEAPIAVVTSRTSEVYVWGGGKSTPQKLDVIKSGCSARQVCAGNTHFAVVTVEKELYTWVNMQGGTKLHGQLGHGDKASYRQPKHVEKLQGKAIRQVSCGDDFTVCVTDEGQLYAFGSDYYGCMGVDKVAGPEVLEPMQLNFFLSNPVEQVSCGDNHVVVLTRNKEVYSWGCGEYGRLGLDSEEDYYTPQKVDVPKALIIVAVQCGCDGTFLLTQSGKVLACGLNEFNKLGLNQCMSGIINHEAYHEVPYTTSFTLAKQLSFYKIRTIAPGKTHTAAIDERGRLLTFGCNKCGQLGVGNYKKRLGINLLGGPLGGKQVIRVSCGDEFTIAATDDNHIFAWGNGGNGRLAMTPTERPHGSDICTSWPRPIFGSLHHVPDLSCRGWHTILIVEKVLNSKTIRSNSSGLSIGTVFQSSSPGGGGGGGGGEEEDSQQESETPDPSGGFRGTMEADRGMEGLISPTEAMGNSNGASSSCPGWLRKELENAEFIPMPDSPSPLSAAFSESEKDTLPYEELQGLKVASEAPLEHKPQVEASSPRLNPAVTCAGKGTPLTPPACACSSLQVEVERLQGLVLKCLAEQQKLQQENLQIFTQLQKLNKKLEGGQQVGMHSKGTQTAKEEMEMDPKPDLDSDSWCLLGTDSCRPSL
The assay is described as follows: Inhibition of NEK9 Lys2 labeling site in human A-375 cells at 0.05 uM by KiNativ Profiling analysis relative to control. Type of assay: cell-based.

The target in assay [7] is Misshapen-like kinase 1 (Homo sapiens) (UniProt Q8N4C8). The assay is described as follows: Inhibition of ZC3 Lys2 labeling site in human Huh-7 cell lysate at 1 uM by KiNativ Profiling analysis relative to control. The format is subcellular.

Chain of Misshapen-like kinase 1 (Homo sapiens) (Q8N4C8 whole entry, looked up): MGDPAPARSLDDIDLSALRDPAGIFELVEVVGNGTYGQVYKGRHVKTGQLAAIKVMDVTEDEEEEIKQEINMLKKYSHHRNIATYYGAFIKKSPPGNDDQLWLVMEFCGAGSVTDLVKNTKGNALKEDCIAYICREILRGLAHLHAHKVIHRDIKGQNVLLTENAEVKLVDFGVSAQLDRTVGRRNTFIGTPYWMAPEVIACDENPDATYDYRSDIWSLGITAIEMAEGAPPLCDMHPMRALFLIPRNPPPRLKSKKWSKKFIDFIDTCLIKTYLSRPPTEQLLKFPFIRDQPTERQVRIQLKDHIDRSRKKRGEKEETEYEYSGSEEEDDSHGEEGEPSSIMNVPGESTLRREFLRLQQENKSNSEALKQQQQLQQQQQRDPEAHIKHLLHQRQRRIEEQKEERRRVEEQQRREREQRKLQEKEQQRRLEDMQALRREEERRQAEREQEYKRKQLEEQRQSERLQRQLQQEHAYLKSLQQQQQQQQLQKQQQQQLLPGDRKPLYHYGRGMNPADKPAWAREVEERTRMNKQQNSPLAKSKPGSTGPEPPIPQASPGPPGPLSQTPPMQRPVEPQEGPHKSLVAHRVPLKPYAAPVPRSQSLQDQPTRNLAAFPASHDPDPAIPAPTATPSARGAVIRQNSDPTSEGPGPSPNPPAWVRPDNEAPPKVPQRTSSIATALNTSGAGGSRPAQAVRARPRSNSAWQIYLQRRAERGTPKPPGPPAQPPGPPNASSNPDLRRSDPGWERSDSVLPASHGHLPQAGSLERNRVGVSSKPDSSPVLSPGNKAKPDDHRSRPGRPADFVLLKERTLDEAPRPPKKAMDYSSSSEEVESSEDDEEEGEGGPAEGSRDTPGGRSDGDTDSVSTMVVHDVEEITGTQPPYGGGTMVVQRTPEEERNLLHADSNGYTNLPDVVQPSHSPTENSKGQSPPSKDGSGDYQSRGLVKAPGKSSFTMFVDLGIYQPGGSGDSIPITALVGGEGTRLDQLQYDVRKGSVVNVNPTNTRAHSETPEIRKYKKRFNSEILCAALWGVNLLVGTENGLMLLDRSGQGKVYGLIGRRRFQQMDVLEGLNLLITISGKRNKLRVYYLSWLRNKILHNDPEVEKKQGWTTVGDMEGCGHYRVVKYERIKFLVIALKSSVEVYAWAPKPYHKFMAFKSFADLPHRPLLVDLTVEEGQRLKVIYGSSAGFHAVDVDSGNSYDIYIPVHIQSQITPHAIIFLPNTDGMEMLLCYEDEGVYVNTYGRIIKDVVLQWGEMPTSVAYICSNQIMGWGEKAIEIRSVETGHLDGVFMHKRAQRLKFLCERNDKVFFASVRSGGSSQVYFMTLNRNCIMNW
Chain of Ephrin type-B receptor 4 (P54760 whole entry): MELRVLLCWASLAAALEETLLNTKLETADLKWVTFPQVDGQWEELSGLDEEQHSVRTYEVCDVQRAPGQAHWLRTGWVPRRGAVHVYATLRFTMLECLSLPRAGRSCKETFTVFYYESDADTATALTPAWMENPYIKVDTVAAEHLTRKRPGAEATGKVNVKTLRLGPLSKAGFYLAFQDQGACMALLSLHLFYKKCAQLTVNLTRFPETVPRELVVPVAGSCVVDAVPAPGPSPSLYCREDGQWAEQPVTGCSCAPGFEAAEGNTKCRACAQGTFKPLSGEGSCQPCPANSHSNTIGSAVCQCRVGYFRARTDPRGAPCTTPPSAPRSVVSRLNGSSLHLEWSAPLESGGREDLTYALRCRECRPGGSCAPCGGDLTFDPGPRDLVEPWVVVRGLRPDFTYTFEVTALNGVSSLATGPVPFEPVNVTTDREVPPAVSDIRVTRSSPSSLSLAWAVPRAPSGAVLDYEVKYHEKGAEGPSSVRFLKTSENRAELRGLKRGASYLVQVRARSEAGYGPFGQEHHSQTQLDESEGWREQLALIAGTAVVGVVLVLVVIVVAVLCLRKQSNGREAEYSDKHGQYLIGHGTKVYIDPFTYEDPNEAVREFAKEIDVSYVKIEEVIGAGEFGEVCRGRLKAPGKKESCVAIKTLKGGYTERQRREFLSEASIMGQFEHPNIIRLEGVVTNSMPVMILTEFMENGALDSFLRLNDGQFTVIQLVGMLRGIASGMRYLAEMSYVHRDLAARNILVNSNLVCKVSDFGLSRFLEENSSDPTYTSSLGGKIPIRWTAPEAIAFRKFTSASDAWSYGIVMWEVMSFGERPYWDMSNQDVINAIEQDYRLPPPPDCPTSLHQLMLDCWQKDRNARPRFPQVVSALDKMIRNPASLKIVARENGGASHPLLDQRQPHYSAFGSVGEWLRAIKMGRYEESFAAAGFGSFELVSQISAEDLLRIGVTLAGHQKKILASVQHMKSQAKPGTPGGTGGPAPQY
Chain of Serine/threonine-protein kinase Nek7 (Homo sapiens) (Q8TDX7 whole entry, looked up): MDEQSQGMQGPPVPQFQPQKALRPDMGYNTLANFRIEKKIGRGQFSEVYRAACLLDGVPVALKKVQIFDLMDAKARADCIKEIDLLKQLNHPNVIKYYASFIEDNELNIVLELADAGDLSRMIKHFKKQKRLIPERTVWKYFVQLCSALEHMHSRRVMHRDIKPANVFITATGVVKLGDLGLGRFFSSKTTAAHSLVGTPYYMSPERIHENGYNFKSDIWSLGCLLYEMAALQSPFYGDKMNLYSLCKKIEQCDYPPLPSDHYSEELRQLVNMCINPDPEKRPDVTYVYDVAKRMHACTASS

As for `CCN1CCN(Cc2ccc(NC(=O)c3ccc(C)c(/C=C/c4cnc5[nH]ccc5c4OC)c3)cc2C(F)(F)F)CC1`, the inhibition (usually the change of the read-out against control, counted positive when it falls) in assay [1] is 48.1%; in assay [2], 17.6%; in assay [3], 25%; in assay [4] it was -6.2%; in assay [5], 16.9%; in assay [6], 2%. The half-maximal inhibitory concentration (IC50) (usually the point on the concentration scale where inhibition reaches its midpoint) against Ephrin type-B receptor 4 amounted to 54 nM; in the assay on BaF3, 10 nM.
In the case of `CCN1CCN(Cc2ccc(NC(=O)c3ccc(C)c(Oc4ccnc5[nH]ccc45)c3)cc2C(F)(F)F)CC1`, the inhibition in [1] was 70.8%; in assay [2] it was 37.3%; in assay [3] it was 13.7%; in [4], -3.5%; in [5], 35.7%; in assay [6], 4.2%. Besides, the 50% inhibitory concentration (IC50) against Ephrin type-B receptor 4 stood at 999 nM; in the assay with BaF3, 18 nM.
In the case of `CNc1cc(Oc2cc(C(=O)Nc3cc(-n4cnc(C)c4)cc(C(F)(F)F)c3)ccc2C)ncn1`, the inhibition in [7] was 24.1%.
With `CNc1cc(Oc2cc(C(=O)Nc3cc(N4CCN(C)CC4)cc(C(F)(F)F)c3)ccc2C)ncn1`, in [7], the inhibition was 2.7%.
